Data as given in ChEMBL document CHEMBL5032512, “A Photohormone for Light-Dependent Control of PPARα in Live Cells” (J Med Chem, 2021).

Legend:
Assay type in all cases: cell-based
[1] = target: T1, Peroxisome proliferator-activated receptor gamma (Homo sapiens, UniProt P37231); test: Agonist activity at Gal4-fused human PPARgamma LBD transfected in HEK293T cells assessed as transcriptional activation incubated for 14 to 16 hrs by dual-Glo luciferase assay
T1 sequence (P37231 whole entry): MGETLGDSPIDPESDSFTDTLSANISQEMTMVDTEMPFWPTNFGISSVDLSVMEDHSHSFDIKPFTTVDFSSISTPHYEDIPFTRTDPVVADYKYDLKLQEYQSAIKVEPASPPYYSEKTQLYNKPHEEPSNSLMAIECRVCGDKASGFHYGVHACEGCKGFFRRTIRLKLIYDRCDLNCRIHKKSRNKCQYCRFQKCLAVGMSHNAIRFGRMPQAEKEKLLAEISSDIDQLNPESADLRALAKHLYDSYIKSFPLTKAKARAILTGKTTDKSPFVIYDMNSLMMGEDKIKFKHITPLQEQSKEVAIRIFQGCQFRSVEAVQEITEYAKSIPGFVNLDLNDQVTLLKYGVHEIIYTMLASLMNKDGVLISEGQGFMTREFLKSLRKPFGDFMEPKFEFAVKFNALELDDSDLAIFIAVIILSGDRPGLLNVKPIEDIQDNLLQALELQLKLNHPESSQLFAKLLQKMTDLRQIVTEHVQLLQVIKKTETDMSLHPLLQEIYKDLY

HEK-293T = test: Cytotoxicity against HEK293T cells assessed as reduction in cell viability at >= 6 uM; settings: human
[2] = target: T2, Peroxisome proliferator-activated receptor alpha (Homo sapiens) (UniProt Q07869); test: Agonist activity at Gal4-fused human PPARalpha LBD transfected in HEK293T cells assessed as maximal relative activation incubated for 14 to 16 hrs by dual-Glo luciferase assay relative to GW7647; settings: time 14-16 hrs
T2 sequence (whole entry): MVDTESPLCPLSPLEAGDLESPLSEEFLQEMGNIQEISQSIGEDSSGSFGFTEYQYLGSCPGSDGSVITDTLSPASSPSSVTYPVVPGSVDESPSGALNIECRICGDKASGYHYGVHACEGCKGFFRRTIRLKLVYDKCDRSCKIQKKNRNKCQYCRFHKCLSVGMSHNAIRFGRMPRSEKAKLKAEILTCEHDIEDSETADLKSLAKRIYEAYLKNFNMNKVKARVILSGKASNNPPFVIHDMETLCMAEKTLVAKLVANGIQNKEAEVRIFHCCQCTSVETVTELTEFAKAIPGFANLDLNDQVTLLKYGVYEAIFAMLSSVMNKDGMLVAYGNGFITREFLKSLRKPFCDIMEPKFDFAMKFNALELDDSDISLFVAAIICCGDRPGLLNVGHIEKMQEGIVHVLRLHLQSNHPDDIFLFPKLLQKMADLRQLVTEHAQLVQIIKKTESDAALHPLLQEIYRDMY
Outline: (§1)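 HEK293T cells transiently transfected with pFR-Luc, pRL-SV40 and Gal4 fusion of human PPAR hinge region plus LBD. Compound added 5 h later in Opti-MEM with 0.1% DMSO, then left overnight (14−16 h). Dual-Glo firefly/Renilla luciferase read, giving RLU. Fold activation is taken against the DMSO control. Max relative activation is set against 1 μM GW7647 (α) or L165,041 (δ). EC50 from a four-parameter fit. Duplicates, ≥3 independent runs.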

[3] = target: T3, Peroxisome proliferator-activated receptor alpha (Homo sapiens, UniProt Q07869); test: Agonist activity at Gal4-fused human PPARalpha LBD transfected in HEK293T cells assessed as transcriptional activation incubated for 14 to 16 hrs by dual-Glo luciferase assay; outline: as §1
T3 sequence (Q07869 whole entry): T2 sequence (whole entry)

[4] = target: T4, Peroxisome proliferator-activated receptor delta (Homo sapiens, UniProt Q03181); test: Agonist activity at Gal4-fused human PPARdelta LBD transfected in HEK293T cells assessed as transcriptional activation incubated for 14 to 16 hrs by dual-Glo luciferase assay; outline: as §1
T4 sequence (Q03181 whole entry): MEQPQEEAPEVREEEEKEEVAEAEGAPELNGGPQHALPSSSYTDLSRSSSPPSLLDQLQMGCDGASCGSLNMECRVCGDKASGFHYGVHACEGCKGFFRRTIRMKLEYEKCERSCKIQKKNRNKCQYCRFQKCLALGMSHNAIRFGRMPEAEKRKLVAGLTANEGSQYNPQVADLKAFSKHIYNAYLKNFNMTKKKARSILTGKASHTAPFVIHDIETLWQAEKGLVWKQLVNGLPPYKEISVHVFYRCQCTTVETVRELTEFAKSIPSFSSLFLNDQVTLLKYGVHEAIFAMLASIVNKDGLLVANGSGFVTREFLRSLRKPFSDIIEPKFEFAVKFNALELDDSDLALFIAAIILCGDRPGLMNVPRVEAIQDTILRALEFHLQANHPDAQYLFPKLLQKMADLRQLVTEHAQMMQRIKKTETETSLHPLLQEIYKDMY

[5] = target: T5, Peroxisome proliferator-activated receptor delta (Homo sapiens) (UniProt Q03181); test: Agonist activity at Gal4-fused human PPARdelta LBD transfected in HEK293T cells assessed as maximal relative activation incubated for 14 to 16 hrs by dual-Glo luciferase assay relative to L165,041; settings: time 14-16 hrs; outline: as §1
T5 sequence (whole entry): T4 sequence (Q03181 whole entry)

Cc1ccc(/N=N/c2ccc(OCCc3ccc(OC(C)(C)C(=O)O)cc3)cc2)cc1
EC50 [1]: > 10 µM
Activity (HEK-293T): Non-Toxic
max activation [2]: 24%
EC50 [3]: 0.66 µM
EC50 [4]: 1.42 µM
max activation [5]: 33%
